Values after ≈ are worked out from the molar mass of the structure shown. Active and inactive are the calls of the source. The rule behind the calls is not given here.
What was measured:
Bacillus cereus [1] = test: Antimicrobial activity against Bacillus cereus at 10 ug/disk after 24 hrs by disk diffusion assay; format: functional
Summary of the method: (§1)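 Disc diffusion on 4 mm filter discs. Bacteria are grown overnight in LB at 28 C, then adjusted in saline to 1.0 × 10^5 cfu/ml. The suspension is mixed into top agar over peptone agar plates. Plates are incubated 24 h at 28 C, and growth-inhibition zone diameter is measured. Streptomycin and ampicillin controls are applied from a 1 mg/ml stock. Tests are done in duplicate.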

Micrococcus flavus [2] = test: Antimicrobial activity against Micrococcus flavus at 10 ug/disk after 24 hrs by disk diffusion assay; format: functional; summary of the method: as §1
Staphylococcus aureus [3] = test: Antimicrobial activity against Staphylococcus aureus at 10 ug/disk after 24 hrs by disk diffusion assay; format: functional; summary of the method: as §1
Escherichia coli [4] = test: Antimicrobial activity against Escherichia coli at 10 ug/disk after 24 hrs by disk diffusion assay; format: functional; summary of the method: as §1
Pseudomonas aeruginosa [5] = test: Antimicrobial activity against Pseudomonas aeruginosa at 10 ug/disk after 24 hrs by disk diffusion assay; format: functional; summary of the method: as §1
Enterobacter cloacae [6] = test: Antimicrobial activity against Enterobacter cloacae at 10 ug/disk after 24 hrs by disk diffusion assay; format: functional; summary of the method: as §1
Salmonella typhimurium [7] = test: Antimicrobial activity against Salmonella Typhimurium at 10 ug/disk after 24 hrs by disk diffusion assay; format: functional, organism-based; conditions: Salmonella enterica subsp. enterica serovar Typhimurium; summary of the method: as §1
Listeria monocytogenes [8] = test: Antimicrobial activity against Listeria monocytogenes at 10 ug/disk after 24 hrs by disk diffusion assay; format: functional; summary of the method: as §1
Bacillus cereus [9] = test: Antimicrobial activity against Bacillus cereus at 1 umol/disk after 24 hrs by disk diffusion assay; format: functional; summary of the method: as §1
Micrococcus flavus [10] = test: Antimicrobial activity against Micrococcus flavus at 1 umol/disk after 24 hrs by disk diffusion assay; format: functional; summary of the method: as §1
Staphylococcus aureus [11] = test: Antimicrobial activity against Staphylococcus aureus at 1 umol/disk after 24 hrs by disk diffusion assay; format: functional; summary of the method: as §1
Escherichia coli [12] = test: Antimicrobial activity against Escherichia coli at 1 umol/disk after 24 hrs by disk diffusion assay; format: functional; summary of the method: as §1
Pseudomonas aeruginosa [13] = test: Antimicrobial activity against Pseudomonas aeruginosa at 1 umol/disk after 24 hrs by disk diffusion assay; format: functional; summary of the method: as §1
Enterobacter cloacae [14] = test: Antimicrobial activity against Enterobacter cloacae at 1 umol/disk after 24 hrs by disk diffusion assay; format: functional; summary of the method: as §1
Salmonella typhimurium [15] = test: Antimicrobial activity against Salmonella Typhimurium at 1 umol/disk after 24 hrs by disk diffusion assay; format: functional, organism-based; conditions: Salmonella enterica subsp. enterica serovar Typhimurium; summary of the method: as §1
Listeria monocytogenes [16] = test: Antimicrobial activity against Listeria monocytogenes at 1 umol/disk after 24 hrs by disk diffusion assay; format: functional; summary of the method: as §1
Bacillus cereus [17] = test: Antimicrobial activity against Bacillus cereus at 1 umol/spot after 18 hrs by TLC-bioautographic method; format: functional
Summary of the method: (§2)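 TLC bioautography. Samples are spotted on silica gel TLC plates, then sprayed with bacteria (1.0 × 10^5 cfu/ml) in tryptic soy broth. Plates are incubated 18 h at 37 C and sprayed with 3% aqueous p-iodonitrotetrazolium violet. After a further 3 h, growth is stopped with 70% EtOH. White zones on a pink background are scored as inhibition-zone diameter with standard errors.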

Micrococcus flavus [18] = test: Antimicrobial activity against Micrococcus flavus at 1 umol/spot after 18 hrs by TLC-bioautographic method; format: functional; summary of the method: as §2
Staphylococcus aureus [19] = test: Antimicrobial activity against Staphylococcus aureus at 1 umol/spot after 18 hrs by TLC-bioautographic method; format: functional; summary of the method: as §2
Escherichia coli [20] = test: Antimicrobial activity against Escherichia coli at 1 umol/spot after 18 hrs by TLC-bioautographic method; format: functional; summary of the method: as §2
Pseudomonas aeruginosa [21] = test: Antimicrobial activity against Pseudomonas aeruginosa at 1 umol/spot after 18 hrs by TLC-bioautographic method; format: functional; summary of the method: as §2
Enterobacter cloacae [22] = test: Antimicrobial activity against Enterobacter cloacae at 1 umol/spot after 18 hrs by TLC-bioautographic method; format: functional; summary of the method: as §2
Salmonella typhimurium [23] = test: Antimicrobial activity against Salmonella Typhimurium at 1 umol/spot after 18 hrs by TLC-bioautographic method; format: functional, Salmonella enterica subsp. enterica serovar Typhimurium; summary of the method: as §2
Listeria monocytogenes [24] = test: Antimicrobial activity against Listeria monocytogenes at 1 umol/spot after 18 hrs by TLC-bioautographic method; format: functional; summary of the method: as §2
Bacillus cereus [25] = test: Antimicrobial activity against Bacillus cereus after 24 hrs by microdilution technique; format: functional
Summary of the method: (§3)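 Broth microdilution in LB medium. Inoculum is 1.0 × 10^4 cfu per well, from a saline-adjusted suspension of 1.0 × 10^5 cfu/ml. Compounds are dissolved in DMSO. Incubated 24 h at 28 C. MIC is the lowest concentration with no visible growth under a binocular microscope. MBC is read by subculture into fresh broth for 72 h, with no growth taken as 99.5% kill. OD is read at 655 nm.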

Micrococcus flavus [26] = test: Antimicrobial activity against Micrococcus flavus after 24 hrs by microdilution technique; format: functional; summary of the method: as §3
Staphylococcus aureus [27] = test: Antimicrobial activity against Staphylococcus aureus after 24 hrs by microdilution technique; format: functional; summary of the method: as §3
Escherichia coli [28] = test: Antimicrobial activity against Escherichia coli after 24 hrs by microdilution technique; format: functional; summary of the method: as §3
Pseudomonas aeruginosa [29] = test: Antimicrobial activity against Pseudomonas aeruginosa after 24 hrs by microdilution technique; format: functional; summary of the method: as §3
Enterobacter cloacae [30] = test: Antimicrobial activity against Enterobacter cloacae after 24 hrs by microdilution technique; format: functional; summary of the method: as §3
Salmonella typhimurium [31] = test: Antimicrobial activity against Salmonella Typhimurium after 24 hrs by microdilution technique; format: functional, Salmonella enterica subsp. enterica serovar Typhimurium; conditions: Salmonella enterica; summary of the method: as §3
Listeria monocytogenes [32] = test: Antimicrobial activity against Listeria monocytogenes after 24 hrs by microdilution technique; format: functional; summary of the method: as §3

Row | Structure (SMILES) | inhibition zone (IZ) (Bacillus cereus [1]) | inhibition zone (IZ) (Micrococcus flavus [2]) | inhibition zone (IZ) (Staphylococcus aureus [3]) | inhibition zone (IZ) (Pseudomonas aeruginosa [5]) | inhibition zone (IZ) (Enterobacter cloacae [6]) | inhibition zone (IZ) (Salmonella typhimurium [7]) | inhibition zone (IZ) (Listeria monocytogenes [8]) | inhibition zone (IZ) (Bacillus cereus [9]) | inhibition zone (IZ) (Micrococcus flavus [10]) | inhibition zone (IZ) (Staphylococcus aureus [11]) | inhibition zone (IZ) (Escherichia coli [12]) | inhibition zone (IZ) (Pseudomonas aeruginosa [13]) | inhibition zone (IZ) (Enterobacter cloacae [14]) | inhibition zone (IZ) (Salmonella typhimurium [15]) | inhibition zone (IZ) (Listeria monocytogenes [16]) | inhibition zone (IZ) (Bacillus cereus [17]) | inhibition zone (IZ) (Micrococcus flavus [18]) | inhibition zone (IZ) (Staphylococcus aureus [19]) | inhibition zone (IZ) (Escherichia coli [20]) | inhibition zone (IZ) (Pseudomonas aeruginosa [21]) | other results
1 | O=C(/C=C/c1ccc([N+](=O)[O-])cc1)c1ccc(Nc2nc(Nc3ccccc3)nc(Nc3ccccc3)n2)cc1 | inactive | inactive | inactive | inactive | inactive | inactive | inactive | inactive | inactive | inactive | 0.03 millimeter | inactive | inactive | inactive | inactive | inactive | 0.05 millimeter | inactive | inactive | inactive | zone of inhibition at 10 µg/disc (Escherichia coli [4]; read-out: IZ): 6 mm; inhibition zone (IZ) (Enterobacter cloacae [22]): 0.09 millimeter; inhibition zone (IZ) (Salmonella typhimurium [23]): 0.08 millimeter; inhibition zone (IZ) (Listeria monocytogenes [24]): 0.07 millimeter; MBC (Bacillus cereus [25]): 378 µM (≈ 200 µg/mL); MIC (Bacillus cereus [25]): 189 µM (≈ 100 µg/mL); MBC (Micrococcus flavus [26]): 378 µM (≈ 200 µg/mL); MIC (Micrococcus flavus [26]): 189 µM (≈ 100 µg/mL); MBC (Staphylococcus aureus [27]): 756 µM (≈ 400 µg/mL); MIC (Staphylococcus aureus [27]): 378 µM (≈ 200 µg/mL); MBC (Escherichia coli [28]): 378 µM (≈ 200 µg/mL); MIC (Escherichia coli [28]): 189 µM (≈ 100 µg/mL); MBC (Pseudomonas aeruginosa [29]): 756 µM (≈ 400 µg/mL); MIC (Pseudomonas aeruginosa [29]): 378 µM (≈ 200 µg/mL); MBC (Enterobacter cloacae [30]): 378 µM (≈ 200 µg/mL); MIC (Enterobacter cloacae [30]): 189 µM (≈ 100 µg/mL); MBC (Salmonella typhimurium [31]): 756 µM (≈ 400 µg/mL); MIC (Salmonella typhimurium [31]): 378 µM (≈ 200 µg/mL); MBC (Listeria monocytogenes [32]): 756 µM (≈ 400 µg/mL); MIC (Listeria monocytogenes [32]): 378 µM (≈ 200 µg/mL)
2 | O=C(/C=C/c1cccs1)c1ccc(Nc2nc(Nc3ccccc3)nc(Nc3ccccc3)n2)cc1 | inactive | inactive | inactive | inactive | inactive | inactive | inactive | inactive | inactive | inactive | inactive | inactive | inactive | inactive | inactive | inactive | inactive | inactive | inactive | inactive | inhibition zone (IZ) (Escherichia coli [4]): inactive; inhibition zone (IZ) (Enterobacter cloacae [22]): 0.08 millimeter; inhibition zone (IZ) (Salmonella typhimurium [23]; Salmonella enterica subsp. enterica serovar Typhimurium): inactive; inhibition zone (IZ) (Listeria monocytogenes [24]): 0.08 millimeter; MBC (Bacillus cereus [25]): 408 µM (≈ 200 µg/mL); MIC (Bacillus cereus [25]): 204 µM (≈ 100 µg/mL); MBC (Micrococcus flavus [26]): 408 µM (≈ 200 µg/mL); MIC (Micrococcus flavus [26]): 204 µM (≈ 100 µg/mL); MBC (Staphylococcus aureus [27]): 816 µM (≈ 400 µg/mL); MIC (Staphylococcus aureus [27]): 408 µM (≈ 200 µg/mL); MBC (Escherichia coli [28]): 816 µM (≈ 400 µg/mL); MIC (Escherichia coli [28]): 408 µM (≈ 200 µg/mL); MBC (Pseudomonas aeruginosa [29]): 816 µM (≈ 400 µg/mL); MIC (Pseudomonas aeruginosa [29]): 408 µM (≈ 200 µg/mL); MBC (Enterobacter cloacae [30]): 408 µM (≈ 200 µg/mL); MIC (Enterobacter cloacae [30]): 204 µM (≈ 100 µg/mL); MBC (Salmonella typhimurium [31]): 816 µM (≈ 400 µg/mL); MIC (Salmonella typhimurium [31]): 408 µM (≈ 200 µg/mL); MBC (Listeria monocytogenes [32]): 816 µM (≈ 400 µg/mL); MIC (Listeria monocytogenes [32]): 408 µM (≈ 200 µg/mL)
